# What was measured:
# [1] = organism: Rattus norvegicus; test: Organ distribution of [18F]ACF radiolabeled compound in rat blood after 60 min; format: ADME, organism-based; conditions: in vivo, 1 h
# Method in brief: (§1)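 Rats, three per time point, under ether anesthesia; 30 μCi tracer in 0.2 mL saline injected into femoral vein. Sacrificed by cardiac excision under ether at 2, 30, 60, 120 or 240 min. Organs removed, weighed and counted; % dose/organ calculated against counts of 1% of initial dose counted at the same time. Average of three rats ± SD.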
# [2] = organism: Rattus norvegicus; test: Ratio of regional brain distribution of [18F]-ACF radiolabeled compound in rat cerebellum to that of cerebellum after 2 min; format: ADME, organism-based; conditions: in vivo
# Method in brief: (§2)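 Rats, three per time point, given 30 μCi tracer in 0.2 mL saline into femoral vein under ether anesthesia; killed at 2, 30, 60, 120 or 240 min. Cortex, striatum, hippocampus, cerebellum, hypothalamus and rest of brain dissected, weighed, counted; % dose/g against diluted initial dose, then each region divided by cerebellum. Average of three rats ± SD.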
# [3] = organism: Rattus norvegicus; test: Regional brain distribution of [18F]ACF radiolabeled compound in rat cortex after 120 min; format: ADME, organism-based; conditions: in vivo, 2 h
# Method in brief: (§3)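 Rats (three per group) under ether anesthesia got 30 μCi tracer in 0.2 mL saline into the femoral vein and were killed by cardiac excision at the stated time. Cortex, striatum, hippocampus, cerebellum, hypothalamus and the rest of brain were dissected, weighed and gamma counted. %dose/g was taken against counts of a diluted initial dose. Regional ratios are each region's %dose/g over cerebellum's. Mean ± SD.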
# [4] = test system: Rattus norvegicus; test: Ratio of effect of pretreatment with nisoxatine with a dose of 2 mg/kg (i.v.) on specific binding of [18F]-ACF in rat brain hippocampus to that of cerebellum; format: ADME, organism-based; design: dose 2 mg/kg, route intravenous; conditions: in vivo, iv
# Method in brief: (§4)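 Rats (three per point) pretreated iv with competing drug at 2 mg/kg or saline (control) 5 min before iv [18F]ACF (50 μCi). At 1 h post tracer, brain regions (cortex, striatum, hippocampus, cerebellum, hypothalamus, remainder) dissected, weighed, counted as % dose/g and expressed as ratio to cerebellum. Average ± SD; ANOVA with Dunnett's test vs saline controls, p < 0.05.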
# [5] = organism: Rattus norvegicus; test: Ratio of regional brain distribution of [18F]-ACF radiolabeled compound in rat remainder to that of cerebellum after 30 min; format: ADME, organism-based; conditions: in vivo, 0.5 h; method in brief: as §3
# [6] = test system: Rattus norvegicus; test: Ratio of effect of pretreatment with nisoxatine with a dose of 2 mg/kg (i.v.) on specific binding of [18F]ACF in rat brain hypothalamus to that of cerebellum; format: ADME, organism-based; design: dose 2 mg/kg, route intravenous; conditions: in vivo, iv; method in brief: as §4
# [7] = test system: Rattus norvegicus; test: Effect of pretreatment with nisoxatine with a dose of 2 mg/kg (i.v.) on specific binding of [18F]ACF in rat brain cortex; format: ADME, organism-based; design: dose 2 mg/kg, route intravenous; conditions: in vivo, iv
# Method in brief: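 Rats pretreated iv with drug (2 mg/kg) or saline 5 min before iv [18F]ACF (50 μCi). Sacrificed 1 h after tracer. Brain regions were dissected, weighed and counted, and % dose/g was calculated against a diluted initial dose. Drug-treated rats were compared with saline controls by ANOVA/Dunnett's test (p<0.05). Three rats per point, average ± SD.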
# [8] = organism: Rattus norvegicus; test: Organ distribution of [18F]-ACF radiolabeled compound in rat liver after 60 min; format: ADME, organism-based; conditions: in vivo, 1 h
# Method in brief: (§5)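 Under ether anesthesia, 30 μCi no-carrier-added tracer in 0.2 mL saline injected into the femoral vein. Rats killed by cardiac excision at the stated time. Organs were removed, weighed and counted; % dose/organ was calculated against counts of a 1% initial-dose standard. Three rats per time, average ± SD.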
# [9] = organism: Rattus norvegicus; test: Ratio of regional brain distribution of [18F]-ACF radiolabeled compound in rat cortex to that of cerebellum after 240 min; format: ADME, organism-based; conditions: in vivo, 4 h; method in brief: as §2
# [10] = organism: Rattus norvegicus; test: Organ distribution of [18F]ACF radiolabeled compound in rat skin after 2 min; format: ADME, organism-based; conditions: in vivo; method in brief: as §1
# [11] = organism: Rattus norvegicus; test: Organ distribution of [18F]-ACF radiolabeled compound in rat muscle after 60 min; format: ADME, organism-based, Muscle tissue; conditions: in vivo, 1 h; method in brief: as §5
# [12] = organism: Rattus norvegicus; test: Ratio of regional brain distribution of [18F]-ACF radiolabeled compound in rat striatum to that of cerebellum after 120 min; format: ADME, organism-based; conditions: in vivo, 2 h; method in brief: as §3
# [13] = organism: Rattus norvegicus; test: Organ distribution of [18F]ACF radiolabeled compound in rat spleen after 240 min; format: ADME, organism-based; conditions: in vivo, 4 h; method in brief: as §1
smiles,measurement,setting,value
CN(C)Cc1ccccc1Sc1cc(F)c(Cl)cc1N,Dose/g,[1],4.65%
same,Ratio,[2],1
same,Dose/g,[3],0.09%
same,Ratio,[4],2.44
same,Ratio,[5],1.8
same,Ratio,[6],2.89
same,Dose/g,[7],0.37%
same,Dose/g,[8],10.3 % dose/organ
same,Ratio,[9],1.52
same,Dose/g,[10],4.76 % dose/organ
same,Dose/g,[11],7.69 % dose/organ
same,Ratio,[12],2.97
same,Dose/g,[13],0.03 % dose/organ

# — ChEMBL document CHEMBL1136006, “New PET imaging agent for the serotonin transporter: [(18)F]ACF (2-[(2-amino-4-chloro-5-fluorophenyl)thio]-N,N-dimethyl-benzenmethanamine)” (J Med Chem, 2002)
